Reference: ChEMBL document CHEMBL1135765, “Synthesis of 3' '-substituted TSAO derivatives with anti-HIV-1 and anti-HIV-2 activity through an efficient palladium-catalyzed cross-coupling approach” (J Med Chem, 2002)

Assays:
[1] = system: Human immunodeficiency virus 2; assay: Effective concentration required to inhibit HIV-2 induced cytopathicity in CEM cell culture by 50%.; assay type: functional, organism-based; conditions: Human immunodeficiency virus 2, CCRF-CEM
In short: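 CEM cells at 4 × 10⁵/mL infected with HIV-1 or HIV-2 at ~100 CCID₅₀ per mL, mixed 1:1 with compound dilutions. Giant cell formation scored microscopically after 4 days. EC₅₀ is the concentration inhibiting virus-induced cytopathicity by 50%.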

[2] = system: Human immunodeficiency virus 2; assay: Effective concentration required to inhibit HIV-2 induced cytopathicity in MT-4 cell culture by 50%.; assay type: functional, organism-based; conditions: Human immunodeficiency virus 2, MT4
In short: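 MT-4 cells at 3 × 10⁵/mL infected with HIV-1 or HIV-2 at ~100 CCID₅₀ per mL, mixed 1:1 with compound dilutions. Cytopathicity read by trypan blue dye exclusion after 5 days. EC₅₀ is the concentration giving 50% protection against the virus-induced loss of cell viability.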

MT4 = assay: Cytotoxic concentration required to inhibit MT-4 cell proliferation by 50%; assay type: functional; conditions: Homo sapiens
In short: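 Mock-infected MT-4 cells (3 × 10⁵/mL) incubated with compound dilutions; CC₅₀ is the concentration that reduces the number of viable MT-4 cells by 50%.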

CCRF-CEM = assay: Cytostatic concentration required to inhibit CEM cell proliferation by 50%; assay type: functional; conditions: Homo sapiens
In short: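 CEM cells (4 × 10⁵/mL) exposed to compound dilutions without virus; CC₅₀ is the concentration that inhibits CEM cell proliferation by 50%.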

[3] = Effective concentration required to inhibit HIV-1 induced cytopathicity in MT-4 cell culture by 50%.; conditions: mt4

SMILES | EC50 [1] | EC50 [2] | CC50 (MT4) | CC50 (CCRF-CEM) | EC50 [3]
COC(=O)/C=C/C1=C(N)[C@@]2(OS1(=O)=O)[C@@H](CO[Si](C)(C)C(C)(C)C)O[C@@H](n1cc(C)c(=O)n(C)c1=O)[C@@H]2O[Si](C)(C)C(C)(C)C | > 2 µM | > 10 µM | 55 µM | 37 µM | –
Cc1cn([C@@H]2O[C@H](CO[Si](C)(C)C(C)(C)C)[C@@]3(OS(=O)(=O)C=C3N)[C@H]2O[Si](C)(C)C(C)(C)C)c(=O)n(C)c1=O | > 250 µM | > 250 µM | 230 µM | – | –
COC(=O)/C=C/C1=C(N)[C@@]2(OS1(=O)=O)[C@@H](CO[Si](C)(C)C(C)(C)C)O[C@@H](n1cc(C)c(=O)[nH]c1=O)[C@@H]2O[Si](C)(C)C(C)(C)C | 7.3 µM | 9.9 µM | 29 µM | 39 µM | –
C=CCC1=C(N)[C@@]2(OS1(=O)=O)[C@@H](CO[Si](C)(C)C(C)(C)C)O[C@@H](n1cc(C)c(=O)n(C)c1=O)[C@@H]2O[Si](C)(C)C(C)(C)C | > 50 µM | > 50 µM | 82 µM | 45 µM | –
CC#CC1=C(N)[C@@]2(OS1(=O)=O)[C@@H](CO[Si](C)(C)C(C)(C)C)O[C@@H](n1cc(C)c(=O)n(C)c1=O)[C@@H]2O[Si](C)(C)C(C)(C)C | > 2 µM | > 2 µM | 3.3 µM | 5 µM | –
Cc1cn([C@@H]2O[C@H](CO[Si](C)(C)C(C)(C)C)[C@@]3(OS(=O)(=O)C(c4ccccc4)=C3N)[C@H]2O[Si](C)(C)C(C)(C)C)c(=O)n(C)c1=O | – | > 50 µM | 24 µM | 65 µM | –
Cc1cn([C@@H]2O[C@H](CO[Si](C)(C)C(C)(C)C)[C@@]3(OS(=O)(=O)C(Cl)=C3N)[C@H]2O[Si](C)(C)C(C)(C)C)c(=O)[nH]c1=O | > 10 µM | > 10 µM | 5.4 µM | 7 µM | –
Cc1cn([C@@H]2O[C@H](CO[Si](C)(C)C(C)(C)C)C3(OS(=O)(=O)C=C3N)[C@H]2O[Si](C)(C)C(C)(C)C)c(=O)[nH]c1=O (stereo partly specified) | > 10 µM | > 10 µM | 12 µM | – | 0.06 µM
CCOC(=O)/C=C/C1=C(N)[C@@]2(OS1(=O)=O)[C@@H](CO[Si](C)(C)C(C)(C)C)O[C@@H](n1cc(C)c(=O)[nH]c1=O)[C@@H]2O[Si](C)(C)C(C)(C)C | > 10 µM | > 50 µM | 40 µM | 174 µM | –
C=CC1=C(N)[C@@]2(OS1(=O)=O)[C@@H](CO[Si](C)(C)C(C)(C)C)O[C@@H](n1cc(C)c(=O)[nH]c1=O)[C@@H]2O[Si](C)(C)C(C)(C)C | 4 µM | 3.3 µM | 24 µM | 36 µM | –
Cc1cn([C@@H]2O[C@H](CO[Si](C)(C)C(C)(C)C)[C@@]3(OS(=O)(=O)C(CC(N)=O)=C3NCC(N)=O)[C@H]2O[Si](C)(C)C(C)(C)C)c(=O)n(C)c1=O | > 2 µM | > 2 µM | 3.2 µM | 3.9 µM | –
Cc1cn([C@@H]2O[C@H](CO[Si](C)(C)C(C)(C)C)[C@@]3(OS(=O)(=O)C(c4ccccc4)=C3N)[C@H]2O[Si](C)(C)C(C)(C)C)c(=O)[nH]c1=O | > 2 µM | > 50 µM | 55 µM | 37 µM | –
Cc1cn([C@@H]2O[C@H](CO[Si](C)(C)C(C)(C)C)[C@@]3(OS(=O)(=O)C(Br)=C3N)[C@H]2O[Si](C)(C)C(C)(C)C)c(=O)[nH]c1=O | > 10 µM | > 10 µM | 18 µM | 17 µM | –
Cc1cn([C@@H]2O[C@H](CO[Si](C)(C)C(C)(C)C)[C@@]3(OS(=O)(=O)C(/C=C/CO)=C3N)[C@H]2O[Si](C)(C)C(C)(C)C)c(=O)[nH]c1=O | 1.2 µM | 5.4 µM | 17 µM | 18 µM | –
Cc1cn([C@@H]2O[C@H](CO[Si](C)(C)C(C)(C)C)[C@@]3(OS(=O)(=O)C(c4ccsc4)=C3N)[C@H]2O[Si](C)(C)C(C)(C)C)c(=O)n(C)c1=O | > 2 µM | > 2 µM | 3.9 µM | 33 µM | –
CC1=C(N)[C@@]2(OS1(=O)=O)[C@@H](CO[Si](C)(C)C(C)(C)C)O[C@@H](n1cc(C)c(=O)n(C)c1=O)[C@@H]2O[Si](C)(C)C(C)(C)C | > 50 µM | > 250 µM | > 250 µM | 10 µM | –
C=CCNC1=CS(=O)(=O)O[C@@]12[C@@H](CO[Si](C)(C)C(C)(C)C)O[C@@H](n1cc(C)c(=O)n(C)c1=O)[C@@H]2O[Si](C)(C)C(C)(C)C | > 50 µM | > 50 µM | 25 µM | 126 µM | –
Cc1cn([C@@H]2O[C@H](CO[Si](C)(C)C(C)(C)C)[C@@]3(OS(=O)(=O)C(I)=C3N)[C@H]2O[Si](C)(C)C(C)(C)C)c(=O)n(C)c1=O | > 2 µM | > 10 µM | 3.9 µM | 5.6 µM | –
C=CC1=C(N)[C@@]2(OS1(=O)=O)[C@@H](CO)O[C@@H](n1cc(C)c(=O)[nH]c1=O)[C@@H]2O[Si](C)(C)C(C)(C)C | > 50 µM | > 50 µM | 47 µM | 76 µM | –
CNC1=C(C)S(=O)(=O)O[C@@]12[C@@H](CO[Si](C)(C)C(C)(C)C)O[C@@H](n1cc(C)c(=O)n(C)c1=O)[C@@H]2O[Si](C)(C)C(C)(C)C | > 250 µM | > 250 µM | > 250 µM | 234 µM | –
Cc1cn([C@@H]2O[C@H](CO[Si](C)(C)C(C)(C)C)[C@@]3(OS(=O)(=O)C(I)=C3N)[C@H]2O[Si](C)(C)C(C)(C)C)c(=O)[nH]c1=O | > 2 µM | > 2 µM | 4.3 µM | 4 µM | –
Cc1cn([C@@H]2O[C@H](CO[Si](C)(C)C(C)(C)C)[C@@]3(OS(=O)(=O)C(/C=C/CO)=C3N)[C@H]2O[Si](C)(C)C(C)(C)C)c(=O)n(C)c1=O | 5.7 µM | > 10 µM | 13 µM | 18 µM | –
